The values below come from ChEMBL document CHEMBL4304743, “Discovery of ( E)- N1-(3-Fluorophenyl)- N3-(3-(2-(pyridin-2-yl)vinyl)-1 H-indazol-6-yl)malonamide (CHMFL-KIT-033) as a Novel c-KIT T670I Mutant Selective Kinase Inhibitor for Gastrointestinal Stromal Tumors (GISTs)” (J Med Chem, 2019).

SMILES strings stand for the structures. Calls of active or inactive are those of the source. The calls are words filed in the database; no cut-off is given here. A value given as a limit tells only on which side of the number the result lay.

Data set [1] relates to Mast/stem cell growth factor receptor Kit (Homo sapiens), P10721 [UNDEFINED MUTATION]. Briefly: Inhibition of c-KIT 560 to 578 deletion mutant in human GISTT1 cells assessed as reduction in S6 phosphorylation at S235/S236 residue at 0.1 uM to 3 uM after 1 hr by Western blot analysis. It is filed as cell-based. A digest of the protocol:
(§1)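 Serial compound dilutions applied for 1 h to GIST-T1, GIST-T1-T670I (CRISPR/Cas9 T670I knock-in, clone confirmed by Sanger sequencing) or GIST-5R cells in DMEM with 10% FBS. Cells then lysed and phospho-proteins detected by standard Western blotting.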

Data set [2] is described as follows: AUC (0 to infinity) in mouse at 10 mg/kg, po measured after 5 to 720 mins by LC-tandem mass spectrometry analysis. The note with it: in vivo. Set-up: dose 10 mg/kg, route oral, time infinity. The format is ADME, organism-based. In a few lines:
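Mice dosed 1 mg/kg i.v. or 10 mg/kg p.o.; plasma drug levels by LC-MS/MS, parameters by noncompartmental analysis; values not from triplicate testing.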

The test system of data set [3] is Mast/stem cell growth factor receptor Kit (Homo sapiens), P10721 [UNDEFINED MUTATION]. Briefly: Binding affinity to human partial length c-KIT V559D/[…] double mutant (Y545 to D952 residues) expressed in bacterial expression system assessed as enzyme remaining activity at 1 uM by Kinomescan method relative to control. A digest of the protocol:
(§2)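 KINOMEscan binding profile (DiscoverX) run at 1 μM against a panel of 468 kinases and mutants. Read-out is percent of control (%Ctrl) remaining bound.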

Data set [4] has as its target Casein kinase I isoform alpha (Homo sapiens, UniProt P48729). As to the kind of experiment: Inhibition of wild-type human partial length CSNK1A1 (M1 to L301 residues) expressed in mammalian expression system after 1 hr by Z-LYTE assay.
Data set [5] in a line: Oral bioavailability in Sprague-Dawley rat at 10 mg/kg measured after 5 to 720 mins by LC-tandem mass spectrometry analysis. It is filed as ADME, organism-based. As to conditions: in vivo. In a few lines:
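Male Sprague–Dawley rats (190-210 g), fasted 12 h, given 1 mg/kg i.v. or 10 mg/kg p.o. in DMSO/5% glucose water (1:9). Blood sampled at 2–720 min (i.v.) or 5–720 min (p.o.). Plasma proteins precipitated with methanol using caffeine internal standard, then LC-MS/MS. Noncompartmental analysis; F = AUC0-∞ ratio corrected for dose; triplicate ±SD.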

Data set [6] relates to Mast/stem cell growth factor receptor Kit (Homo sapiens), P10721 [UNDEFINED MUTATION]. Briefly: Inhibition of c-KIT 560 to 578 deletion/T670I double mutant in human GIST5R cells assessed as reduction in S6 phosphorylation at S235/S236 residue at 0.1 uM to 3 uM after 1 hr by Western blot analysis. It is filed as cell-based. A digest of the protocol:
as §1

Data set [7] is described as follows: Antitumor activity against human GIST5R cells xenografted in nude mouse assessed as tumor weight at 25 mg/kg, po administered […] via gavage for 28 days (reference value: 0.59g). The format is functional. In a few lines: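 Female nu/nu mice (5 weeks old) given subcutaneous right-flank GIST-5R cells in Matrigel. Dosing began at tumors of 200-400 mm3; randomized, 4 mice per group. Daily oral dosing (QD) at 25, 50 or 100 mg/kg in 0.5% methylcellulose/0.4% Tween80, or vehicle alone, for 28 days. Body weight and tumor volume, (W²×L)/2, measured daily; mean±SEM.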

Data set [8] can be described thus: MRT (0 to infinity) in mouse at 10 mg/kg, po measured after 5 to 720 mins by LC-tandem mass spectrometry analysis. It is filed as ADME, organism-based. As to conditions: in vivo.
Data set [9] deals with Mast/stem cell growth factor receptor Kit (Homo sapiens), P10721 [V559D,T670I]. Briefly: Binding affinity to human partial length c-KIT V559D/T670I double mutant (Y545 to D952 residues) expressed in bacterial expression system assessed as enzyme remaining activity at 1 uM by Kinomescan method relative to control. A digest of the protocol: as §2
Data set [10] has as its system Mast/stem cell growth factor receptor Kit (Homo sapiens), P10721 [UNDEFINED MUTATION]. As to the kind of experiment: Inhibition of c-KIT 560 to 578 deletion mutant in human GISTT1 cells assessed as reduction in ERK phosphorylation at T202/Y204 residue at 0.1 uM to 3 uM after 1 hr by Western blot analysis. The format is cell-based. A digest of the protocol:
as §1
In general terms: In western blotting, separated proteins are transferred to a membrane and probed.

In data set [11] the test system is GISTT1. Briefly: Antiproliferative activity against human GISTT1 cells harboring c-KIT 560 to 578 deletion/T670I double mutant incubated for 72 hrs by CCK8 assay. The format is functional. The note with it: GISTT1, 72 h. A digest of the protocol:
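Adherent GIST cells seeded at 1.5-5 × 10^4 cells/mL and left overnight at 37 °C, 5% CO2. Medium then replaced with medium holding serial compound dilutions; 72 h incubation. Viability by CCK-8, absorbance at 450 nm, normalized to DMSO control; GI50 from dose-response fit.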
(In general: Formazan colour is commonly taken as a measure of viable cells.)

Data set [12] can be described thus: Cmax in Sprague-Dawley rat at 1 mg/kg, iv measured after 2 to 720 mins by LC-tandem mass spectrometry analysis. The format is ADME, organism-based. Set-up: dose 1 mg/kg, route intravenous. The note with it: in vivo. A digest of the protocol: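 Male Sprague-Dawley rats (190-210 g), fasted 12 h, randomized into two groups: 1 mg/kg i.v. or 10 mg/kg p.o., both formulated in 10% DMSO/90% of 5% glucose water. Blood sampled at 2-720 min (i.v.) or 5-720 min (p.o.). Plasma protein-precipitated with methanol, caffeine internal standard, LC-MS/MS. Noncompartmental analysis; triplicate, ±SD.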

The test system of data set [13] is GISTT1. As to the kind of experiment: Induction of apoptosis in human GISTT1 cells harboring c-KIT 560 to 578 deletion/T670I double mutant assessed as increase in cleaved caspase level after 24 hrs by Western blot analysis. It is filed as functional, cell-based.
The target in data set [14] is Mast/stem cell growth factor receptor Kit (Homo sapiens, UniProt P10721). Briefly: Inhibition of TEL fused wild type c-KIT (unknown origin) transfected in mouse BaF3 cells assessed as reduction in phosphorylation at Y703 residue after 2 hrs by Western blot analysis. It is filed as cell-based.
Data set [15] relates to Mast/stem cell growth factor receptor Kit (Homo sapiens), P10721 [V559D]. As to the kind of experiment: Binding affinity to human partial length c-KIT V559D mutant (Y545 to D952 residues) expressed in bacterial expression system assessed as enzyme remaining activity at 1 uM by Kinomescan method relative to control. A digest of the protocol: as §2
The test system of data set [16] is GISTT1. Briefly: Induction of cell cycle arrest in human GISTT1 cells harboring c-KIT 560 to 578 deletion mutant after 24 hrs. The format is functional, cell-based.
In data set [17] the target is Serine/threonine-protein kinase pim-3 (Homo sapiens, UniProt Q86V86). Briefly: Binding affinity to wild-type human partial length PIM3 (G16 to A317 residues) expressed in bacterial expression system assessed as enzyme remaining activity at 1 uM by Kinomescan assay relative to control. In a few lines:
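KINOMEscan competition binding panel of 468 kinases and mutants, compound at 1 μM; binding reported as percent of control.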

In the next data set the test system is Mus musculus. As to the kind of experiment: Inhibition of AKT phosphorylation at […] residue in tumor of human GIST5R cells xenografted in nude mouse at 100 mg/kg, po administered as single dose and measured after 2 hrs. It is filed as functional, organism-based. In a few lines:
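Female nu/nu mice bearing subcutaneous GIST-5R tumors (cells in Matrigel, right flank) given one oral dose of 100 mg/kg in 0.5% methylcellulose/0.4% Tween80. Tumors collected over a 2 h time course. p-c-KIT, p-ERK and p-AKT measured alongside plasma drug levels.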

The subject of data set [18] is Mast/stem cell growth factor receptor Kit (Homo sapiens), P10721 [UNDEFINED MUTATION]. As to the kind of experiment: Inhibition of c-KIT 560 to 578 deletion/T670I double mutant in human GIST5R cells assessed as reduction in c-KIT autophosphorylation at Y823 residue at 0.1 uM to 3 uM after 1 hr by Western blot analysis. The format is cell-based. A digest of the protocol:
as §1

Chain of Mast/stem cell growth factor receptor Kit (Homo sapiens), P10721 [UNDEFINED MUTATION] (P10721 whole entry, looked up, stated change not applied, the tested form may be a part): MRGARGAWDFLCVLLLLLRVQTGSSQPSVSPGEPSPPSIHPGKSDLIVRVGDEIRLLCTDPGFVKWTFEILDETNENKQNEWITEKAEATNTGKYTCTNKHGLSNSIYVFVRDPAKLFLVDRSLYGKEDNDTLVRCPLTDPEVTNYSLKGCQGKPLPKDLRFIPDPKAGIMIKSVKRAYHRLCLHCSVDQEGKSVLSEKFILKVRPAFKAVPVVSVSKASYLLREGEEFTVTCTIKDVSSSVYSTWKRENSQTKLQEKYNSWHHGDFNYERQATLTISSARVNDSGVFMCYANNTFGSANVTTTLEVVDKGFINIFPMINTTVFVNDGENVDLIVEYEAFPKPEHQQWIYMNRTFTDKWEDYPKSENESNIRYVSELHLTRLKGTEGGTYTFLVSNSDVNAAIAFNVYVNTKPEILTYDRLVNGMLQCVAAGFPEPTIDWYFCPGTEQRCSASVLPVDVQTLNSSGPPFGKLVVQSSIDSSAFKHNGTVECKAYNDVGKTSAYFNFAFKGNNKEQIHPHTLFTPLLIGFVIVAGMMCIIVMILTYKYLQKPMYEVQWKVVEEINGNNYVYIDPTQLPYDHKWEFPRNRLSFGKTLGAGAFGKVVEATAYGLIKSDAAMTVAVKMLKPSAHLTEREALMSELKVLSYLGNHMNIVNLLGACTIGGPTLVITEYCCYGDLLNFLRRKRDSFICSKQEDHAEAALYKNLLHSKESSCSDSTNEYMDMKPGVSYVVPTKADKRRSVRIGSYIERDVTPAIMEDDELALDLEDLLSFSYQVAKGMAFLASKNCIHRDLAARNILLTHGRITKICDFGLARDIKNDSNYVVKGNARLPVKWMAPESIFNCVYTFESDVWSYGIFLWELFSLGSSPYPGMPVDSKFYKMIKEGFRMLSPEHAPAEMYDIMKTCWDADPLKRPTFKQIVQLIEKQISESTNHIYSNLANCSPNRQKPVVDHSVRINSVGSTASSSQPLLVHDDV
Chain of Mast/stem cell growth factor receptor Kit (Homo sapiens), P10721 [V559D,T670I] (P10721 whole entry V559D/T670I, the tested form may be a part): as the sequence (P10721 whole entry, looked up, stated change not applied, the tested form may be a part) above, with V559D, T670I counted along it
Chain of Casein kinase I isoform alpha (P48729 whole entry, the tested form may be a part, canonical isoform): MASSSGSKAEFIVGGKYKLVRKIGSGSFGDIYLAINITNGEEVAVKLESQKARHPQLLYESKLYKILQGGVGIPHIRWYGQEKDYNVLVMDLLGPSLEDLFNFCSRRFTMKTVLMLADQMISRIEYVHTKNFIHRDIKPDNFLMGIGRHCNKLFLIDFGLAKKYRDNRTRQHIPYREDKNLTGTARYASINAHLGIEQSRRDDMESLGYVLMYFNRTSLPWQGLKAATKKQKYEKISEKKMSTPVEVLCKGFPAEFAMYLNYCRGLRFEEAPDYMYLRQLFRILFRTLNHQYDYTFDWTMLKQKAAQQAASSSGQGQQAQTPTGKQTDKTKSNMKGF
Chain of Mast/stem cell growth factor receptor Kit (P10721 whole entry, the tested form may be a part): as the sequence (P10721 whole entry, looked up, stated change not applied, the tested form may be a part) above
Chain of Mast/stem cell growth factor receptor Kit (Homo sapiens), P10721 [V559D] (P10721 whole entry V559D, the tested form may be a part): as the sequence (P10721 whole entry, looked up, stated change not applied, the tested form may be a part) above, with V559D counted along it

A word on the AUC(0-inf): it is total exposure, with the tail of the curve extrapolated. A higher AUC(0-inf) goes with more exposure. Broadly, the IC50 is the concentration at which inhibition is half-maximal. Low readings indicate greater potency in that assay, high ones weaker potency in that assay. One may read the bioavailability as dose-corrected exposure relative to a reference, in per cent. For orientation: MRT inf means the average time that molecules of a dose stay in the body. The term GI50 denotes the concentration at which growth is held to half of that of the control. Broadly, the Cmax is the maximum level reached in the sampled fluid or tissue. By EC50 is commonly meant the concentration that produces a half-maximal response. As to `O=C(CC(=O)Nc1ccc2c(/C=C/c3ccccn3)n[nH]c2c1)Nc1cccc(F)c1`, the inhibition entry in data set [1], in data set [6], in data set [10] and in data set [18] was “Active” in each case. In addition, the AUC(0-inf) in data set [2] came out at 1.48 µg·h/mL. The Activity in [3] was less than 1%; in [7], 0.33 g; in [9] it was less than 1%; in the data set on GISTT1 [13], “Dose-dependent effect”; in data set [15], less than 1%; in the data set on GISTT1 [16] it was “Dose-dependent effect”. Moreover, the Activity in data set [17] amounted to 0%. The compound further had an IC50 in data set [4] of more than 10 µM. In data set [5], this compound returned a bioavailability of 27.5%. This compound also had an MRT inf in data set [8] of 2.2 h. Further, it took 0.288 µM to inhibit growth in the data set with GISTT1 [11] by half (GI50). The highest level in data set [12] (Cmax) was 0.379 µg/mL. Further, in data set [14], the EC50 was more than 1 µM. For the same compound, the inhibition entry in the data set on Mus musculus was “inactive”.
